Assay results from ChEMBL document CHEMBL4257453, “Identification of karanjin isolated from the Indian beech tree as a potent CYP1 enzyme inhibitor with cellular efficacy via screening of a natural product repository” (Medchemcomm, 2018).

Columns and labels:
CYP2C19 = CYP2C19 (Homo sapiens, UniProt P33261); experiment: Inhibition of recombinant human CYP2C19 expressed in baker's yeast-derived microsomes (Sacchrosomes) at 10 uM using 3-cyano-7-ethoxycoumarin substrate by EROD assay relative to control; format: ADME; conditions: probe 3-cyano-7-ethoxycoumarin
CYP2C19, sequence (P33261 whole entry, canonical isoform): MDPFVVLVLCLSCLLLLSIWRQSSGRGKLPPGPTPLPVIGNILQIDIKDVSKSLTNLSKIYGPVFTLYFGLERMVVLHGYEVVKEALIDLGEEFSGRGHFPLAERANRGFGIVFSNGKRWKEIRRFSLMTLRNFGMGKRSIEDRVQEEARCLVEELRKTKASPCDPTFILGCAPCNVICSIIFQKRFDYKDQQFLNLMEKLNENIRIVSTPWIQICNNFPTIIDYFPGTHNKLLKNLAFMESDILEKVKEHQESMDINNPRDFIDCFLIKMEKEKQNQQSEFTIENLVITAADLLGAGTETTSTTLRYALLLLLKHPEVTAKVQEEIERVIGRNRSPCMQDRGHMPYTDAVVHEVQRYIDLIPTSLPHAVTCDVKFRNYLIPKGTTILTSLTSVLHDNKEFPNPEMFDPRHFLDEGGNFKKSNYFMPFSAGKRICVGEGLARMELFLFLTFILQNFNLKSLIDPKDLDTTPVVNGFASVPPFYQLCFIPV
How it was run: (§1)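 Yeast microsomes carrying recombinant CYP (Sacchrosomes). […] Substrates per isoform are 7-ethoxyresorufin, 3-cyano-7-ethoxycoumarin, EOMCC or dibenzylfluorescein, read as endpoint fluorescence. Background from compound-only wells without enzyme is subtracted. Independent triplicate runs; α-naphthoflavone positive control.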

Homo sapiens = species: Homo sapiens; experiment: Selectivity index, ratio of IC50 for inhibition of human recombinant CYP1B1 expressed in HEK293 cells by fluorescence assay to IC50 for inhibition of human recombinant CYP1A1 expressed in HEK293 cells by fluorescence assay; format: cell-based
How it was run: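 HEK293 suspension cells transiently transfected with pcDNA3.1/CYP1B1 or pcDNA3.1/CYP1A1, 100×10^3 cells per well in triplicate. Compound (1 nM to 30 μM) preincubated 30 min at 37 °C, 8% CO2. 7-Ethoxyresorufin then added at 5 μM, and resorufin fluorescence (EROD) read over 60 min. IC50 taken from concentration-response for each isoform; index = CYP1B1 IC50 / CYP1A1 IC50.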

CYP3A4 = CYP3A4 (Homo sapiens, UniProt P08684); experiment: Inhibition of recombinant human CYP3A4 expressed in baker's yeast-derived microsomes (Sacchrosomes) at 10 uM using dibenzylfluorescein substrate by EROD assay relative to control; format: ADME; conditions: probe dibenzylfluorescein; how it was run: as §1
CYP3A4, sequence (P08684 whole entry): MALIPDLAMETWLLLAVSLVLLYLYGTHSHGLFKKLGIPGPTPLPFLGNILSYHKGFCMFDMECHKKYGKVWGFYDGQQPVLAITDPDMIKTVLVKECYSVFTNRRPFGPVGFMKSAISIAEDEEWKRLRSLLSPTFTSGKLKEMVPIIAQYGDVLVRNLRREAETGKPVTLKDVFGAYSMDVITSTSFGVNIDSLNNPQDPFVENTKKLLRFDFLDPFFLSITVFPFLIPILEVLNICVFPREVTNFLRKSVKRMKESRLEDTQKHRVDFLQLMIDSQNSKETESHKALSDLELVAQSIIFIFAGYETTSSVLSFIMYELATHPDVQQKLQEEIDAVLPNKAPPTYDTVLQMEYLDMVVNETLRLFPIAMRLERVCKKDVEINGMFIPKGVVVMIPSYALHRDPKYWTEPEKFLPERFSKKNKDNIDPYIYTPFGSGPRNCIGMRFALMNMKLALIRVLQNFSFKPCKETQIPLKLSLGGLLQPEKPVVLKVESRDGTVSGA

CYP1A1 [1] = target: T1, CYP1A1 (Homo sapiens, UniProt P04798); experiment: Inhibition of recombinant human CYP1A1 expressed in baker's yeast-derived microsomes (Sacchrosomes) at 10 uM using 7-ethoxyresorufin substrate by EROD assay relative to control; conditions: probe 7-ethoxyresorufin
T1 sequence (P04798 whole entry): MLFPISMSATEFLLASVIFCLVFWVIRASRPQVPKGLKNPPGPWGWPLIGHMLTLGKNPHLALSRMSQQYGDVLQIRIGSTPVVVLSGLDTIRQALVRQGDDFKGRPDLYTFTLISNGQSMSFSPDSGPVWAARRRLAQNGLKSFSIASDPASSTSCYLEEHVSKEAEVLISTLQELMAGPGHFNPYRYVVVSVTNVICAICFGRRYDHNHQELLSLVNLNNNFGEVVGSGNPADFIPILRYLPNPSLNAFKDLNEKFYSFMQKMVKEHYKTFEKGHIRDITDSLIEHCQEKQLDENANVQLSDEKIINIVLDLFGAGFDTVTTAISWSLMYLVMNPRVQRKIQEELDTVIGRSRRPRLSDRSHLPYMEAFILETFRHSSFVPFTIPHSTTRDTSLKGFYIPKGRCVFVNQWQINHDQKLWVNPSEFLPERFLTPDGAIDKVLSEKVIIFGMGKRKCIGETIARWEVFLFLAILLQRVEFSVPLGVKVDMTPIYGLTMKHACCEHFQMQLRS
How it was run: (§2)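 Yeast microsomes carrying recombinant CYP (Sacchrosomes). Substrates per isoform are 7-ethoxyresorufin, 3-cyano-7-ethoxycoumarin, EOMCC or dibenzylfluorescein, read as endpoint fluorescence. Background from compound-only wells without enzyme is subtracted. Independent triplicate runs; α-naphthoflavone positive control.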

CYP1A1 [2] = target: T1, CYP1A1; experiment: Inhibition of human recombinant CYP1A1 expressed in HEK293 cells at 10 uM using 7-ethoxyresorufin substrate preincubated for 30 mins followed by substrate addition and measured after 60 mins by fluorescence assay relative to control; format: cell-based; conditions: HEK293 cells expressing human recombinant CYP1A1, probe 7-ethoxyresorufin
How it was run: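 HEK293 cells adapted to suspension and transiently transfected with pcDNA3.1 plasmids carrying the individual CYP; 100×10^3 cells per well in triplicate. […] Fluorogenic substrate is then added at 5 μM and fluorescence read for 60 min.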

CYP1A2 = target: T2, CYP1A2 (Homo sapiens, UniProt P05177); experiment: Inhibition of recombinant human CYP1A2 expressed in baker's yeast-derived microsomes (Sacchrosomes) at 10 uM using 3-cyano-7-ethoxycoumarin substrate by EROD assay relative to control; format: ADME; conditions: probe 3-cyano-7-ethoxycoumarin; how it was run: as §2
T2 sequence (P05177 whole entry): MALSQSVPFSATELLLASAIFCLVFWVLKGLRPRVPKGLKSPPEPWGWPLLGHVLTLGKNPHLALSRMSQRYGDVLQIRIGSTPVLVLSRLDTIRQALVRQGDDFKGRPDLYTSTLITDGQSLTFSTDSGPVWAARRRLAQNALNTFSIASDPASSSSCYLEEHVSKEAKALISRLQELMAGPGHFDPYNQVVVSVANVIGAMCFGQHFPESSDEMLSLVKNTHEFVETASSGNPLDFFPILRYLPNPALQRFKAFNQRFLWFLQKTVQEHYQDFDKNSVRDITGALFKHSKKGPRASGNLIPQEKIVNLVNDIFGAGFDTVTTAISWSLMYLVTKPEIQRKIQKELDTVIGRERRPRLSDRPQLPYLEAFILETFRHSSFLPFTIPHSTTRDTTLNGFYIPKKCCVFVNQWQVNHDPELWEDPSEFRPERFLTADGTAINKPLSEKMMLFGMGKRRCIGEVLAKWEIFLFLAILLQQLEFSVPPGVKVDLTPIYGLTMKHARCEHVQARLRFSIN

SMILES | inhibition at 10 µM (CYP2C19) [%] | Ratio IC50 (Homo sapiens) | inhibition at 10 µM (CYP3A4) [%] | inhibition at 10 µM (CYP1A1 [1]) [%] | inhibition at 1 h, 10 µM (CYP1A1 [2]) [%] | inhibition at 10 µM (CYP1A2) [%]
COc1c2ccoc2cc2oc(=O)ccc12 [BERGAPTEN] | 5 | 192 | 3 | 68 | 91 | 73
COc1c2ccoc2c(OC)c2oc(=O)ccc12 [ISOPIMPINELLIN] | 0 | 319 | 0 | 71 | 91 | 62
